# How the values were obtained:
# P2Y purinoceptor 12 = P2Y purinoceptor 12 (Homo sapiens, UniProt Q9H244); assay: Binding affinity to human recombinant P2Y12 receptor expressed in CHO cells; type: cell-based
# [1] = Clearance in Sprague-Dawley rat at 2 mg/kg, iv and 5 mg/kg, po; type: ADME, organism-based; conditions: in vivo
# Outline: (§1)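 Male Sprague–Dawley rats, n = 2–4. Dosed by iv infusion at 2 mg/kg and orally at 5 mg/kg.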
# [2] = Volume of distribution at steady state in Sprague-Dawley rat at 2 mg/kg, iv and 5 mg/kg, po; type: ADME, organism-based; conditions: in vivo, read-out: Vdss; outline: as §1
# [3] = Effective half life in Sprague-Dawley rat at 2 mg/kg, iv and 5 mg/kg, po; type: ADME, organism-based; conditions: in vivo; outline: as §1
# in vivo = conditions: Sprague-Dawley, rat, po, 5 mg/kg
# Sequence of P2Y purinoceptor 12 (Q9H244 whole entry): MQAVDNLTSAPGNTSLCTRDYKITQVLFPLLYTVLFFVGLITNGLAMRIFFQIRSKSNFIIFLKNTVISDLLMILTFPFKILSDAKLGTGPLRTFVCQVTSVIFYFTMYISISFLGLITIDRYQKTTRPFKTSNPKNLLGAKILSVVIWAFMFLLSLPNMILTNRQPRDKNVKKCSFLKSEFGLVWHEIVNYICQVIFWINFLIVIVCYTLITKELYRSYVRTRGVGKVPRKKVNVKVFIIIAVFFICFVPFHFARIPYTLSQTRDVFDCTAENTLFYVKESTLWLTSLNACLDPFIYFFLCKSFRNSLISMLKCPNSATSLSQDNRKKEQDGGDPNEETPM
SMILES,Ki (P2Y purinoceptor 12) [nM],other results
CCOC(=O)N1CCN(C(=O)[C@H](CCC(=O)O)NC(=O)c2cc(NCc3ccccc3)cc(-c3ccccc3)n2)CC1,26,
CCCCOC(=O)N1CCN(C(=O)[C@H](CCC(=O)O)NC(=O)c2cc(OCCO)cc(-c3ccccc3)n2)CC1,21,
CCCCCOC(=O)N1CCN(C(=O)[C@H](CCC(=O)O)NC(=O)c2cc(OCCOC)cc(-c3ccccc3)n2)CC1,10,
CCOC(=O)N1CCN(C(=O)[C@H](CCC(=O)O)NC(=O)c2cc(N(CC)CC)cc(-c3ccccc3)n2)CC1,23,
C=CCOC(=O)N1CCN(C(=O)[C@H](CCC(=O)O)NC(=O)c2cc(OC3CCNCC3)cc(-c3ccccc3)n2)CC1,93,
CN(CCS(C)(=O)=O)c1cc(C(=O)N[C@@H](CCC(=O)O)C(=O)N2CCN(C(=O)OCCC3CCCC3)CC2)nc(-c2ccccc2)c1,80,
CCOC(=O)N1CCN(C(=O)[C@H](CCC(=O)O)NC(=O)c2cc(N3CCC(N)CC3)cc(-c3ccccc3)n2)CC1,27,
CCOC(=O)N1CCN(C(=O)[C@H](CCC(=O)O)NC(=O)c2cc(N3CCN(CCN(C)C)CC3)cc(-c3ccccc3)n2)CC1,47,
CCCCCCOC(=O)N1CCN(C(=O)[C@H](CCC(=O)O)NC(=O)c2cc(N(C)CCS(C)(=O)=O)cc(-c3ccccc3)n2)CC1,36,
CCCCCOC(=O)N1CCN(C(=O)[C@H](CCC(=O)O)NC(=O)c2cc(N3CCC(CN)CC3)cc(-c3ccccc3)n2)CC1,7,clearance [1]: 70 mL/min/kg; Vd [2]: 2.6 L/kg; half-life [3]: 24 min; bioavailability (in vivo): 0%
CCCCCCOC(=O)N1CCN(C(=O)[C@H](CCC(=O)O)NC(=O)c2cc(N3CCC(O)CC3)cc(-c3ccccc3)n2)CC1,24,
COC(=O)N1CCN(C(=O)[C@H](CCC(=O)O)NC(=O)c2cccc(-c3ccccc3)n2)CC1,2440,
CCOC(=O)N1CCN(C(=O)[C@H](CCC(=O)O)NC(=O)c2cc(OCCN)cc(-c3ccccc3)n2)CC1,328,
Cc1cccc(N2CCN(C(=O)[C@H](CCC(=O)O)NC(=O)c3cccc(-c4ccccc4)n3)CC2)c1,> 5700,
CCOC(=O)N1CCN(C(=O)[C@H](CCC(=O)O)NC(=O)c2cc(OC3CCNCC3)cc(-c3ccccc3)n2)CC1,68,
CCCCCOC(=O)N1CCN(C(=O)[C@H](CCC(=O)O)NC(=O)c2cc(OCCO)cc(-c3ccccc3)n2)CC1,32,
CCCCCOC(=O)N1CCN(C(=O)[C@H](CCC(=O)O)NC(=O)c2cc(OCCCC)cc(-c3ccccc3)n2)CC1,49,
C=CCOC(=O)N1CCN(C(=O)[C@H](CCC(=O)O)NC(=O)c2cc(OCCOC)cc(-c3ccccc3)n2)CC1,95,
CCOC(=O)N1CCN(C(=O)[C@H](CCC(=O)O)NC(=O)c2cc(OCc3ccccc3)cc(-c3ccccc3)n2)CC1,28,
COCCOc1cc(C(=O)N[C@@H](CCC(=O)O)C(=O)N2CCN(C(=O)OC(C)C)CC2)nc(-c2ccccc2)c1,189,
CCOC(=O)N1CCN(C(=O)[C@H](CCC(=O)O)NC(=O)c2cc(NCCOC)cc(-c3ccccc3)n2)CC1,99,
CCCCOC(=O)N1CCN(C(=O)[C@H](CCC(=O)O)NC(=O)c2cc(OC3CCNCC3)cc(-c3ccccc3)n2)CC1,12,

SMILES,Ki (P2Y purinoceptor 12) [nM],other results
CCCCOC(=O)N1CCN(C(=O)[C@H](CCC(=O)O)NC(=O)c2cc(OCCCC)cc(-c3ccccc3)n2)CC1,36,
CCOC(=O)N1CCN(C(=O)[C@H](CCC(=O)O)NC(=O)c2cc(NCCN(C)C)cc(-c3ccccc3)n2)CC1,270,
CCCCCCCOC(=O)N1CCN(C(=O)[C@H](CCC(=O)O)NC(=O)c2cccc(-c3ccccc3)n2)CC1,7,
CCOC(=O)N1CCN(C(=O)[C@H](CCC(=O)O)NC(=O)c2cc(OCCO)cc(-c3ccccc3)n2)CC1,157,
CCOC(=O)N1CCN(C(=O)[C@H](CCC(=O)O)NC(=O)c2cc(N3CCC(O)CC3)cc(-c3ccccc3)n2)CC1,42,
CCOC(=O)N1CCN(C(=O)[C@H](CCC(=O)O)NC(=O)c2cc(NC)cc(-c3ccccc3)n2)CC1,35,
C=CCOC(=O)N1CCN(C(=O)[C@H](CCC(=O)O)NC(=O)c2cc(OCCCC)cc(-c3ccccc3)n2)CC1,99,
CCCCOc1cc(C(=O)N[C@@H](CCC(=O)O)C(=O)N2CCN(C(=O)OCC)CC2)nc(-c2ccccc2)c1,39,
CCOC(=O)N1CCN(C(=O)[C@H](CCC(=O)O)NC(=O)c2cc(N3CCC(COC)CC3)cc(-c3ccccc3)n2)CC1,18,
Cc1cccc(N2CCN(C(=O)[C@H](CCC(=O)O)NC(=O)c3cc(-c4ccccc4)cc(-c4ccccc4)n3)CC2)c1,5.7,
CCOC(=O)N1CCN(C(=O)[C@H](CCC(=O)O)NC(=O)c2ccccn2)CC1,> 5400,
CCOC(=O)N1CCN(C(=O)[C@H](CCC(=O)O)NC(=O)c2cc(OCCCN)cc(-c3ccccc3)n2)CC1,214,
CCCCCOC(=O)N1CCN(C(=O)[C@H](CCC(=O)O)NC(=O)c2cc(N(C)CCS(C)(=O)=O)cc(-c3ccccc3)n2)CC1,15,clearance [1]: 69 mL/min/kg; Vd [2]: 1.3 L/kg; half-life [3]: 12 min
O=C(O)CC[C@H](NC(=O)c1cc(N2CCC(O)CC2)cc(-c2ccccc2)n1)C(=O)N1CCN(C(=O)OCCC2CCCC2)CC1,40,
CCCCCOC(=O)N1CCN(C(=O)[C@H](CCC(=O)O)NC(=O)c2cc(N3CCC(O)CC3)cc(-c3ccccc3)n2)CC1,11,
CCCCCCOC(=O)N1CCN(C(=O)[C@H](CCC(=O)O)NC(=O)c2cccc(-c3ccccc3)n2)CC1,43,clearance [1]: 29 mL/min/kg; Vd [2]: 1.7 L/kg; half-life [3]: 42 min; bioavailability (in vivo): > 95%
C=CCOC(=O)N1CCN(C(=O)[C@H](CCC(=O)O)NC(=O)c2cc(OCCO)cc(-c3ccccc3)n2)CC1,203,
CCCCOC(=O)N1CCN(C(=O)[C@H](CCC(=O)O)NC(=O)c2cccc(-c3ccccc3)n2)CC1,29,
NCC1CCN(c2cc(C(=O)N[C@@H](CCC(=O)O)C(=O)N3CCN(C(=O)OCCC4CCCC4)CC3)nc(-c3ccccc3)c2)CC1,69,
"CCCCCOC(=O)N1CCN(C(=O)C(CCC(=O)O)NC(=O)c2cc(N3CCC(COC)CC3)cc(-c3ccccc3)n2)CC1 (single isomer, unassigned)",510,
CCOC(=O)N1CCN(C(=O)[C@H](CCC(=O)O)NC(=O)c2cc(N3CCC(CN)CC3)cc(-c3ccccc3)n2)CC1,14,
CCOC(=O)N1CCN(C(=O)[C@H](CCC(=O)O)NC(=O)c2cc(OCCOC)cc(-c3ccccc3)n2)CC1,92,

SMILES,Ki (P2Y purinoceptor 12) [nM],other results
CCOC(=O)N1CCN(C(=O)[C@H](CCC(=O)O)NC(=O)c2cc(N3CCC(N4CCCC4)CC3)cc(-c3ccccc3)n2)CC1,34,
CCOC(=O)N1CCN(C(=O)[C@H](CCC(=O)O)NC(=O)c2cc(NCCO)cc(-c3ccccc3)n2)CC1,114,
CCCNc1cc(C(=O)N[C@@H](CCC(=O)O)C(=O)N2CCN(C(=O)OCC)CC2)nc(-c2ccccc2)c1,64,
CCCCCOC(=O)N1CCN(C(=O)[C@H](CCC(=O)O)NC(=O)c2cccc(-c3ccccc3)n2)CC1,11,clearance [1]: 89 mL/min/kg; Vd [2]: 10.3 L/kg; half-life [3]: 78 min; bioavailability (in vivo): 70%
CCOC(=O)N1CCN(C(=O)[C@H](CCC(=O)O)NC(=O)c2cc(OCC3CCNCC3)cc(-c3ccccc3)n2)CC1,76,
CCOC(=O)N1CCN(C(=O)[C@H](CCC(=O)O)NC(=O)c2cc(N(C)CCS(C)(=O)=O)cc(-c3ccccc3)n2)CC1,48,
CCOC(=O)N1CCN(C(=O)[C@H](CCC(=O)O)NC(=O)c2cc(NC3CCOCC3)cc(-c3ccccc3)n2)CC1,455,
CCOC(=O)N1CCN(C(=O)[C@H](CCC(=O)O)NC(=O)c2cc(OCCCO)cc(-c3ccccc3)n2)CC1,68,
CCCCOc1cc(C(=O)N[C@@H](CCC(=O)O)C(=O)N2CCN(C(=O)OC(C)C)CC2)nc(-c2ccccc2)c1,146,
CC(C)OC(=O)N1CCN(C(=O)[C@H](CCC(=O)O)NC(=O)c2cc(OC3CCNCC3)cc(-c3ccccc3)n2)CC1,157,
CCCOC(=O)N1CCN(C(=O)[C@H](CCC(=O)O)NC(=O)c2cccc(-c3ccccc3)n2)CC1,27,
CCCCCCOC(=O)N1CCN(C(=O)[C@H](CCC(=O)O)NC(=O)c2cc(N3CCC(CN)CC3)cc(-c3ccccc3)n2)CC1,18,
CCCCCCCCOC(=O)N1CCN(C(=O)[C@H](CCC(=O)O)NC(=O)c2cccc(-c3ccccc3)n2)CC1,14,
CCOC(=O)N1CCN(C(=O)[C@H](CCC(=O)O)NC(=O)c2cc(OC)cc(-c3ccccc3)n2)CC1,96,
CCOC(=O)N1CCN(C(=O)[C@H](CCC(=O)O)NC(=O)c2cc(OC(CC)C(=O)N(CC)CC)cc(-c3ccccc3)n2)CC1 (some centres not stated),81,
CCOC(=O)N1CCN(C(=O)[C@H](CCC(=O)O)NC(=O)c2cc(NCC3CCNCC3)cc(-c3ccccc3)n2)CC1,190,
CCCCOC(=O)N1CCN(C(=O)[C@H](CCC(=O)O)NC(=O)c2cc(OCCOC)cc(-c3ccccc3)n2)CC1,18,clearance [1]: 49 mL/min/kg; Vd [2]: 1.5 L/kg; half-life [3]: 24 min; bioavailability (in vivo): 77%
CCCCCCOC(=O)N1CCN(C(=O)[C@H](CCC(=O)O)NC(=O)c2cc(N3CCC(COC)CC3)cc(-c3ccccc3)n2)CC1,33,
CC(C)OC(=O)N1CCN(C(=O)[C@H](CCC(=O)O)NC(=O)c2cc(OCCO)cc(-c3ccccc3)n2)CC1,145,
CCCCCOC(=O)N1CCN(C(=O)[C@H](CCC(=O)O)NC(=O)c2cc(OC3CCNCC3)cc(-c3ccccc3)n2)CC1,3.8,clearance [1]: 133 mL/min/kg; Vd [2]: 3.1 L/kg; half-life [3]: 18 min; bioavailability (in vivo): 1%

# — ChEMBL document CHEMBL1154034, “Piperazinyl-glutamate-pyridines as potent orally bioavailable P2Y12 antagonists for inhibition of platelet aggregation” (Bioorg Med Chem Lett, 2009)
